# Measurements pooled from the literature.
# Lines come from different studies, so protocols differ.
# Sample: plasma
# Route: oral
SMILES,species,dose,setting,Vd/F
CCOc1ccc(Cc2cc([C@@H]3O[C@H](CO)[C@@H](O)[C@H](O)[C@H]3O)ccc2Cl)cc1,human,10 mg,"multiple doses, steady state",320 L
COc1ccc([C@@H]2CN(C(=O)[C@@H](O)CO)C[C@@]2(C)[C@@H](C)O)cc1OC1CN(c2ccc(C)cn2)C1,human,0.1 mg,"single dose, healthy volunteers",23.8 L
c1cnc2ccc(Nc3nc(NC4CC4)c4nc[nH]c4n3)cc2c1,human,400 mg/m²,patients,546 L
Cc1cc(Nc2cc(N3CCN(C)CC3)nc(/C=C/c3ccccc3)n2)n[nH]1,human,120 mg/m²,"multiple doses, patients",847 L
C[C@@]1(c2cc(NC(=O)c3ccc(C#N)cn3)ccc2F)C=CSC(N)=N1,human,3 mg,single dose,235 L
C=C(F)C(=O)N1CCN(c2nc(OC[C@@H]3CCCN3C)nc3c2CCN(c2cccc4cccc(Cl)c24)C3)C[C@@H]1CC#N,human,600 mg,"single dose, fasted",527 L
CCOc1cc2ncc(C#N)c(Nc3ccc(OCc4ccccn4)c(Cl)c3)c2cc1NC(=O)/C=C/[C@H]1CCCN1C,human,80 mg,single dose,4110 L
CC(C)(Sc1ccncc1-c1ccc(C#N)c2ccccc12)C(=O)O,male human,20 mg,"single dose, fed, healthy volunteers",531 L
COc1cc(C(=O)NC2CCN(C)CC2)c(F)cc1Nc1ncc(C(F)(F)F)c(Oc2cccc3c2C(=O)N(C)C3)n1,human,50 mg,"single dose, patients",581 L
CO[C@H]1CC[C@H](N2C(=O)CNc3ncc(-c4ccc(C(C)(C)O)nc4)nc32)CC1,human,15 mg,patients,192 L
C[C@@H](c1ccc2nccn2c1)n1nnc2ncc(-c3cnn(C)c3)nc21,human,600 mg,,506 L
CCOc1cc([C@@H](CS(C)(=O)=O)N2C(=O)c3cccc(NC(C)=O)c3C2=O)ccc1OC,human,30 mg,"single dose, healthy volunteers",141 L
N#CN1C[C@H](n2nc(-c3ccc(Oc4ccc(Cl)cn4)cc3)c(C(N)=O)c2N)CCC12CC2,human,600 mg,fasted,1060 L
